# Assay results from different studies.
# Each line is one published result; the experiments were not run side by side.
# Cell line: PC-3
# Read-out: cell growth or viability
Structure (SMILES),technique,time,IC50
Cc1ccc(Cn2cc(C[C@@]3(O)C[C@@H]4c5cc(OCc6cc(C)cc(C)c6)c(OCc6cc(C)cc(C)c6)cc5CCN4[C@@H](C)C3)nn2)cc1,MTT,,375 nM
COc1c(C)cnc(COc2ccc(NC(=O)Nc3ccc(Cl)c(C(F)(F)F)c3)cc2)c1C,MTT,72 h,> 100000 nM
COc1cc2ncnc(Nc3ccc(F)c(Cl)c3)c2cc1NC(=O)N/N=C/CN1CCOCC1,MTT,72 h,3300 nM
Cc1cc(C)cc(COc2cc3c(cc2OCc2cc(C)cc(C)c2)[C@H]2C[C@](O)(Cc4cn(Cc5cc(C(F)(F)F)cc(C(F)(F)F)c5)nn4)C[C@H](C)N2CC3)c1,MTT,,406 nM
COc1cc2ncnc(Nc3ccc(F)c(Cl)c3)c2cc1NC(=O)N/N=C/c1cccn1CCCN1CCN(C)CC1,MTT,72 h,660 nM
c1ccc(CNCc2cc3c(-c4ccccc4)n[nH]c3c(Nc3ccccc3)n2)cc1,MTS,48 h,3900 nM
CN(C)CCCn1cccc1/C=N/NC(=O)Nc1cc2c(Nc3ccc(F)c(Cl)c3)ncnc2cc1O[C@H]1CCOC1,MTT,72 h,3740 nM
CC(C)c1cc(-c2n[nH]c(=O)n2-c2ccc3c(ccn3C)c2)c(O)cc1O,imaging,24 h,138 nM
C=CC(=O)Nc1ccc(Cn2cc(C[C@@]3(O)C[C@@H]4c5cc(OCc6cc(C)cc(C)c6)c(OCc6cc(C)cc(C)c6)cc5CCN4[C@@H](C)C3)nn2)cc1,MTT,,161 nM
COCCCOc1ccnc(COc2ccc(NC(=O)Nc3cccc(C(F)(F)F)c3)cc2)c1C,MTT,72 h,> 100000 nM
COc1cc(Nc2nccc(-c3cnn4nc(OC)ccc34)n2)cc(C(F)(F)F)c1,ATP luminescence,,370 nM
COC1=CC(=O)N(C(=O)[C@@H](CCC(Cl)(Cl)Cl)NC(=O)C(C)(C)C)[C@@H]1CCC(Cl)(Cl)Cl,resazurin,72 h,13000 nM
COc1ccc(NC(=O)Nc2ccc(OCc3ncc(C)c(OC)c3C)cc2)cc1,MTT,72 h,> 100000 nM
Cc1cc(C)cc(COc2cc3c(cc2OCc2cc(C)cc(C)c2)[C@H]2C[C@](O)(Cc4cn(Cc5cccnc5)nn4)C[C@H](C)N2CC3)c1,MTT,,638 nM
COc1cc(Nc2nc(CN)cc3c(-c4ccccc4)n[nH]c23)cc(OC)c1OC,MTS,48 h,3500 nM
COc1c(C)cnc(COc2ccc(NC(=O)Nc3ccc(Cl)cc3)cc2)c1C,MTT,72 h,47900 nM
O=C(/C=C/c1ccc(CN(CCO)CCc2c[nH]c3ccccc23)cc1)NO,resazurin,72 h,71 nM
O=C(N/N=C/c1cccn1CCCN1CCCC1)Nc1cc2c(Nc3ccc(F)c(Cl)c3)ncnc2cc1O[C@H]1CCOC1,MTT,72 h,1820 nM
CC(C)C(=O)Nc1ccc([N+](=O)[O-])c(C(F)(F)F)c1,CCK-8,48 h,> 50000 nM
Cc1ccc(C(=O)O)c(NC(=O)c2ccc(N)cc2)c1,MTT,,> 120000 nM
COc1cc2ncnc(Nc3ccc(F)c(Cl)c3)c2cc1NC(=O)N/N=C/c1cccn1CCN(C)C,MTT,72 h,1250 nM
COc1cccc2c1C(=O)c1c(O)c3c(c(O)c1C2=O)C[C@@](O)(C(=O)CO)C[C@@H]3O[C@H]1C[C@H](N)[C@H](O)[C@H](C)O1,MTT,72 h,2350 nM
CCOC(=O)c1[nH]cc2c1NC1=C(C(=O)CCC1)[C@H]2c1cccc(Oc2nc3ccccc3[nH]2)c1,ATP luminescence,72 h,> 10000 nM
O=C(N/N=C/c1cccn1CCN1CCOCC1)Nc1cc2c(Nc3ccc(F)c(Cl)c3)ncnc2cc1O[C@H]1CCOC1,MTT,72 h,4270 nM
COc1ccc2c(N(C)c3ccc(/C(C)=N/OCCN)cc3)c3c(Cl)coc3nc2c1,trypan blue,72 h,1590 nM
COc1cc2ncnc(Nc3ccc(F)c(Cl)c3)c2cc1NC(=O)N/N=C/c1cccn1CCCN(C)C,MTT,72 h,30 nM
O=C(/C=C/c1ccc2ncn(Cc3ccccc3)c(=O)c2c1)NO,SRB,48 h,1540 nM
COc1cccc2c1C(=O)c1c(O)c3c(c(O)c1C2=O)C[C@@](O)(C(=O)CO)C[C@@H]3O[C@H]1C[C@H](N)[C@H](O)[C@H](C)O1,MTS,48 h,680 nM
CCN(CC)CCn1cccc1/C=N/NC(=O)Nc1cc2c(Nc3ccc(F)c(Cl)c3)ncnc2cc1OC,MTT,72 h,1050 nM
COc1ccc(Cn2cc(C[C@@]3(O)C[C@@H]4c5cc(OCc6cc(C)cc(C)c6)c(OCc6cc(C)cc(C)c6)cc5CCN4[C@@H](C)C3)nn2)cc1,MTT,,866 nM
CNC(=O)c1cc(Oc2ccc(NC(=O)Nc3ccc(Cl)c(C(F)(F)F)c3)cc2)ccn1,MTT,72 h,3600 nM
COc1cccc2c1C(=O)c1c(O)c3c(c(O)c1C2=O)C[C@@](O)(C(=O)CO)C[C@@H]3O[C@H]1C[C@H](N)[C@H](O)[C@H](C)O1,MTT,48 h,0.629 µg/mL
O=C(/C=C/c1ccc2ncn(Cc3ccccc3F)c(=O)c2c1)NO,SRB,48 h,639 nM
Cc1cc(C)cc(COc2cc3c(cc2OCc2cc(C)cc(C)c2)[C@@H]2C[C@@](O)(Cc4cn(Cc5ccc(S(C)(=O)=O)cc5)nn4)C[C@@H](C)N2CC3)c1,MTT,,230 nM
COc1ccc(NC(=O)Nc2ccc(OCc3nccc(OCC(F)(F)F)c3C)cc2)cc1,MTT,72 h,89100 nM
Cc1cc(C)cc(COc2cc3c(cc2OCc2cc(C)cc(C)c2)[C@H]2C[C@](O)(Cc4cn(Cc5ccc(NC(=O)/C=C/CN(C)C)cc5)nn4)C[C@H](C)N2CC3)c1,MTT,,345 nM
COCCCOc1ccnc(COc2ccc(NC(=O)Nc3cc(F)cc(F)c3)cc2)c1C,MTT,72 h,> 100000 nM
COc1ccc(/C=C/c2cc(C)no2)cc1OC,MTT,72 h,> 100000 nM
C=CC(=O)Nc1ccc(CCn2cc(C[C@@]3(O)C[C@@H]4c5cc(OCc6cc(C)cc(C)c6)c(OCc6cc(C)cc(C)c6)cc5CCN4[C@@H](C)C3)nn2)cc1,MTT,,252 nM
Cc1c(OCC(F)(F)F)ccnc1COc1ccc(NC(=O)Nc2cc(F)cc(F)c2)cc1,MTT,72 h,> 100000 nM
